Measured values: ChEMBL document CHEMBL1144824, “Oximes: metabolic activation and structure-allergenic activity relationships” (J Med Chem, 2008)

Assays:
[1] = Dermal toxicity in CBA/Ca mouse assessed as skin sensitization stimulation index by measuring increase in [3H]thymidine incorporation at 10% w/v administered on ear dorsum by local lymph node assay relative to control; set-up: species or system Skin of body; conditions: in vivo, topical_or_ocular
In short: (§1)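 Female CBA/Ca mice, 8 weeks, n = 3 or 4 per group, 25 µL of test compound in vehicle per OECD 429 LLNA; vehicle-only controls. Day 5: 250 µL PBS with 20 µCi [3H]thymidine i.v. After 5 h, draining auricular nodes were pooled per group, cells suspended and counted by β-scintillation. SI = mean dpm/node of test group over control; SI above 3 counted positive.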

Mus musculus [2] = experiment: Dermal toxicity in CBA/Ca mouse assessed as skin sensitization stimulation index by measuring increase in [3H]thymidine incorporation at 5% w/v administered on ear dorsum by local lymph node assay relative to control; format: organism-based, Skin of body; conditions: in vivo, topical_or_ocular; in short: as §1
Mus musculus [3] = experiment: Dermal toxicity in CBA/Ca mouse assessed as skin sensitization stimulation index by measuring increase in [3H]thymidine incorporation at 20% w/v administered on ear dorsum by local lymph node assay relative to control; format: organism-based, Skin of body; conditions: in vivo, topical_or_ocular; in short: as §1
Mus musculus [4] = species on record: Mus musculus; experiment: Dermal toxicity in CBA/Ca mouse assessed as drug level inducing 3 times increase in skin sensitization stimulation index by measuring [3H]thymidine incorporation relative to control; format: organism-based; conditions: in vivo
In short: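 Local lymph node assay per OECD Guideline 429 in female CBA/Ca mice, 8 weeks old, groups of 3 or 4. Each mouse got 25 µL of test compound in vehicle; controls got vehicle alone. Five days after first treatment, mice were dosed i.v. with 20 µCi [3H]thymidine in PBS. Auricular lymph nodes were pooled per group 5 h later and counted by β-scintillation. Value is the concentration giving SI (test/control) of 3.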

Mus musculus [5] = experiment: Dermal toxicity in CBA/Ca mouse assessed as skin sensitization stimulation index by measuring increase in [3H]thymidine incorporation at 0.1% w/v administered on ear dorsum by local lymph node assay relative to control; format: organism-based, Skin of body; conditions: in vivo, topical_or_ocular; in short: as §1
Mus musculus [6] = experiment: Dermal toxicity in CBA/Ca mouse assessed as skin sensitization stimulation index by measuring increase in [3H]thymidine incorporation at 1% w/v administered on ear dorsum by local lymph node assay relative to control; format: organism-based, Skin of body; conditions: in vivo, topical_or_ocular; in short: as §1

Row | Compound | Activity [1] | Activity (Mus musculus [2]) | Activity (Mus musculus [3]) | Activity (Mus musculus [4]) [mM] | Activity (Mus musculus [5]) | Activity (Mus musculus [6])
1 | CC1=CCCC/C1=N\O | 7.91 | 5.03 | 11.3 | 160 | 1 | 2.36
2 | O/N=C\c1ccccc1 | 2.33 | 1.55 | 2.56 | > 1700 | 1.75 | 1.8
3 | O/N=C1/C=CCCC1 |  | 7.6 |  | 55 | 1.54 | 4.1
4 | CC1=C/C(=N/O)CCC1 | 5.34 | 5.06 | 7.3 | 180 | 0.76 | 2.1
5 | C/C=C/C(CC)=N/O | 3.34 | 1.69 | 6.62 | 790 | 0.99 | 0.99
6 | CC1=C(C)/C(=N/O)CCC1 | 1.16 | 1.43 | 1.3 | > 1400 | 1.1 | 1.24
7 | ON=C1CCCCC1 [CYCLOHEXANONE OXIME] | 1.17 | 0.77 | 0.84 | > 1800 | 0.96 | 0.9
